{"source": "PubChem BioAssay AID588557", "about": "(Sanford-Burnham Center for Chemical Genomics, 2011)", "system": "CHO-CHOP cells viability, ATPLite luminescence, 6 h", "assay": "cytotoxicity in CHO-CHOP reporter cells, SAR follow-up, cytotoxicity control for UPR apoptotic arm activator project, cell-based, 6 h exposure, ATPLite luminescence (AID 588557)", "outline": "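Assay system: CHO-CHOP reporter cells; Quantity: 500 cells/well; Buffer or medium: F12 medium with 10% fetal bovine serum; Times: overnight plating, 6 h compound exposure at 37 °C; Technique: ATP luminescence with ATPLite 1-Step reagent; Controls: tunicamycin 10 µg/mL positive, DMSO-only negative.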", "note": "Calls of active or inactive are those of the source.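 How the source made its calls: active means cytotoxic IC50, the dose that kills half the cells, at 20 µM or lower; inactive means the rest.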", "data": [{"smiles": "O=C(Nc1nc2c(F)cc(F)cc2s1)c1ccccn1", "values": [{"measurement": "IC50", "value": 9.57, "unit": "µM"}]}, {"smiles": "O=C(Nc1nc2c(Cl)cc(Cl)cc2s1)c1ccccn1", "values": [{"measurement": "IC50", "value": "> 80 µM (inactive)"}]}, {"smiles": "O=C(Nc1nc2cc(F)ccc2s1)c1ccccn1", "values": [{"measurement": "IC50", "value": 2.7, "unit": "µM"}]}, {"smiles": "O=C(Nc1ccc(S(=O)(=O)N2CCC3(CCCCC3)CC2)cc1)c1ccc([N+](=O)[O-])o1", "values": [{"measurement": "IC50", "value": "> 80 µM (inactive)"}]}, {"smiles": "O=C(Nc1nc2cccc(F)c2s1)c1ccccn1", "values": [{"measurement": "IC50", "value": 7.07, "unit": "µM"}]}, {"smiles": "O=C(Nc1ccc(S(=O)(=O)C2CCOCC2)cc1)c1ccc([N+](=O)[O-])o1", "values": [{"measurement": "IC50", "value": "> 80 µM (inactive)"}]}, {"smiles": "O=C(Nc1ccc(S(=O)(=O)N2CCNCC2)cc1)c1ccc([N+](=O)[O-])o1", "values": [{"measurement": "IC50", "value": "> 80 µM (inactive)"}]}, {"smiles": "O=C(Nc1ccc(S(=O)(=O)c2ccccc2)cc1)c1ccc([N+](=O)[O-])o1", "values": [{"measurement": "IC50", "value": "> 80 µM (inactive)"}]}, {"smiles": "O=C(Nc1ccc(S(=O)(=O)N2CCCC2)cc1)c1ccc([N+](=O)[O-])o1", "values": [{"measurement": "IC50", "value": "74.6 µM (inactive)"}]}, {"smiles": "CC1(C)CCN(S(=O)(=O)c2ccc(NC(=O)c3ccc([N+](=O)[O-])o3)cc2)CC1", "values": [{"measurement": "IC50", "value": "> 80 µM (inactive)"}]}, {"smiles": "O=C(Nc1nc2c(F)c(F)ccc2s1)c1ccccn1", "values": [{"measurement": "IC50", "value": 15.1, "unit": "µM"}]}, {"smiles": "O=C(Nc1nc2c(F)cccc2s1)c1ccccn1", "values": [{"measurement": "IC50", "value": 4.42, "unit": "µM"}]}, {"smiles": "O=C(Nc1ccc(S(=O)(=O)N2CCOCC2)cc1)c1ccc([N+](=O)[O-])s1", "values": [{"measurement": "IC50", "value": "> 80 µM (inactive)"}]}, {"smiles": "CC(C)(C)C1CCN(S(=O)(=O)c2ccc(NC(=O)c3ccc([N+](=O)[O-])o3)cc2)CC1", "values": [{"measurement": "IC50", "value": "> 80 µM (inactive)"}]}, {"smiles": "CC1CCN(S(=O)(=O)c2ccc(NC(=O)c3ccc([N+](=O)[O-])o3)cc2)CC1", "values": [{"measurement": "IC50", "value": "> 80 µM (inactive)"}]}, {"smiles": "Cc1cc(C)c2nc(NC(=O)c3ccccn3)sc2c1", "values": [{"measurement": "IC50", "value": 16.2, "unit": "µM"}]}, {"smiles": "O=C(Nc1nc2c(F)ccc(F)c2s1)c1ccccn1", "values": [{"measurement": "IC50", "value": "23.6 µM (inactive)"}]}, {"smiles": "CC1CN(S(=O)(=O)c2ccc(NC(=O)c3ccc([N+](=O)[O-])o3)cc2)CC(C)O1", "note": "(stereo not given)", "values": [{"measurement": "IC50", "value": "> 80 µM (inactive)"}]}, {"smiles": "O=C(Nc1ccc(S(=O)(=O)N2CCC(F)CC2)cc1)c1ccc([N+](=O)[O-])o1", "values": [{"measurement": "IC50", "value": "> 80 µM (inactive)"}]}, {"smiles": "O=C(Nc1nc2cc(F)c(F)cc2s1)c1ccccn1", "values": [{"measurement": "IC50", "value": 8.4, "unit": "µM"}]}, {"smiles": "O=C(Nc1nc2ccc(Cl)cc2s1)c1ccccn1", "values": [{"measurement": "IC50", "value": 3.84, "unit": "µM"}]}, {"smiles": "O=C(Nc1ccc(S(=O)(=O)C2CCCCC2)cc1)c1ccc([N+](=O)[O-])o1", "values": [{"measurement": "IC50", "value": "> 80 µM (inactive)"}]}, {"smiles": "O=C(Nc1ccc(S(=O)(=O)N2CCC(O)CC2)cc1)c1ccc([N+](=O)[O-])o1", "values": [{"measurement": "IC50", "value": "> 80 µM (inactive)"}]}, {"smiles": "O=C(Nc1ccc(S(=O)(=O)N2CCOCC2)cc1)c1ccc([N+](=O)[O-])o1", "values": [{"measurement": "IC50", "value": "> 80 µM (inactive)"}]}, {"smiles": "O=C(Nc1nc2ccc(C(F)(F)F)cc2s1)c1ccccn1", "values": [{"measurement": "IC50", "value": 4.63, "unit": "µM"}]}, {"smiles": "O=C(Nc1ccc(S(=O)(=O)N2CCC(Cl)CC2)cc1)c1ccc([N+](=O)[O-])o1", "values": [{"measurement": "IC50", "value": "> 80 µM (inactive)"}]}, {"smiles": "O=C(Nc1ccc(S(=O)(=O)N2CCCCC2)cc1)c1ccc([N+](=O)[O-])o1", "values": [{"measurement": "IC50", "value": "> 80 µM (inactive)"}]}, {"smiles": "O=C(Nc1nc2ccc(F)cc2s1)c1ccccn1", "values": [{"measurement": "IC50", "value": 4.52, "unit": "µM"}]}, {"smiles": "O=C(Nc1nc2ccc(F)c(F)c2s1)c1ccccn1", "values": [{"measurement": "IC50", "value": 13.4, "unit": "µM"}]}, {"smiles": "O=C(Nc1nc2cc(F)cc(F)c2s1)c1ccccn1", "values": [{"measurement": "IC50", "value": 8.88, "unit": "µM"}]}]}
